Compound activity as filed in PubChem.
This is a sample that favours compounds with a hit; in the whole collection about 3.5% have one here.
MrgX1 allo act: allosterically activates human MrgX1 receptor signaling; Q96LB2; B-score at 10 µM; MrgX1-HEK293, Fluo-4 calcium flux, FDSS; hits give high values; actives 0.63% (n = 310,000);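 active means plate-corrected calcium response at least 3 library SD above typical, normal starting fluorescence, not activating the receptor alone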;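 further: compound read alongside a low EC10 to EC30 dose of BAM8-22 agonist; peak minus trough fluorescence over baseline measured at the second addition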
Target sequence (Q96LB2 whole entry, looked up): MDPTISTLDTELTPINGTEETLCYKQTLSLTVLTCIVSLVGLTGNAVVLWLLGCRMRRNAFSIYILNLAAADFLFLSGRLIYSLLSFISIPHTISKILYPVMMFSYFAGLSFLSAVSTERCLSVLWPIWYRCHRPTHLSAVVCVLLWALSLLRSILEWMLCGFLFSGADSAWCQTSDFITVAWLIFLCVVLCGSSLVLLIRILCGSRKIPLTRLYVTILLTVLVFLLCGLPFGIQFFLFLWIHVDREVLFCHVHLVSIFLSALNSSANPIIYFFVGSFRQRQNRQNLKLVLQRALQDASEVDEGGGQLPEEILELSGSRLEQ
MrgX1 ag: activates human MrgX1 receptor signaling; B-score at 10 µM; AID 588627; actives 0.44% (n = 310,000); Q96LB2; MrgX1-HEK293 cells, Fluo-4 calcium fluorescence, agonist mode; hits give high values;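 active means calcium response B-score plate-corrected fluorescence ratio at least 3 library SD, with starting fluorescence B-score inside 5 SD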
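Test system: HEK293 cells stably expressing human MrgX1 receptor; amount: 15,000 cells per well; doses: compound delivered in addition one of three; times: overnight plating before 1 h dye loading; detection: Fluo-4 NW calcium-flux fluorescence, kinetic read; read-out basis: B-scored fluorescence response ratio; controls: positive and negative controls per plate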
RGS4 block: human RGS4 inhibition | P49798 | HEK293 M3R/RGS4 inducible, Fluo-4 calcium flux; hits give high values; triggered by carbachol at its EC20 | B-score at 10 µM | actives 0.45% (n = 310,000) | AID 463165;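 active means B-score, a plate-corrected calcium signal, over three deviations above library mean, with baseline fluorescence within five deviations of library mean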;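 further: RGS4 expression induced by doxycycline in cells with stable M3 receptor; B-score is computed from the integrated fluorescence ratio over baseline after carbachol; higher B-score means a larger calcium signal and so more RGS4 inhibition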
Target sequence (P49798 whole entry, looked up): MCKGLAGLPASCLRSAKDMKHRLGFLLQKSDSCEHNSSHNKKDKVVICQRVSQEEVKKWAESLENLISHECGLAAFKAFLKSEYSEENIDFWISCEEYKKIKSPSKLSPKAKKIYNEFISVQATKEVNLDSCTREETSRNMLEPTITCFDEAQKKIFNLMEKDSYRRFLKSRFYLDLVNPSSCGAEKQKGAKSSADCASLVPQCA
MrgX1 antag: antagonists of human MrgX1 receptor; MRGX1-HEK293 calcium flux, Fluo-4, BAM8-22 antagonism; hits give low values; Q96LB2; actives 1.3% (n = 310,000); B-score at 10 µM;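 active means calcium-response B-score plate-corrected more than 3 library SD below zero, starting fluorescence within 5 deviations, no agonist response on first addition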;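 further: peak minus trough fluorescence over baseline after final BAM8-22 challenge near maximal dose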
RGS4 act: RGS4 potentiation or activation. HEK293 M3R/inducible RGS4, carbachol calcium flux Fluo4; hits give low values. actives 0.92% (n = 310,000). B-score at 10 µM;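 active means B-score of the integrated calcium signal more than 4 SD below the library mean, with starting fluorescence not abnormally high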;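 further: negative B-score means reduced calcium response which marks RGS4 activation or potentiation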
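test system = HEK293 cells with stable M3R and inducible RGS4 | schedule = recording 10 s baseline at 1 Hz, 100 s post-agonist | technique = Fluo4-AM (2 µM) calcium-flux fluorescence, kinetic read | measure = Agonist-evoked peak-minus-minimum fluorescence over baseline, integrated ratio, B score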
MrgX1 ag reconf: confirmation of human MrgX1 receptor agonists. activation, % at 10 µM. shares compounds with MrgX1 ag. AID 602412. actives 78% (n = 600). MrgX1-HEK293, Fluo-4 calcium fluorescence, FDSS;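 active means calcium signal rise, corrected for plate position, at least 3 library SD high, with starting brightness within 5 such deviations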
HEK293 Ca flux: MrgX1 antagonist counter-screen hit in parental HEK293 cells | shares compounds with MrgX1 antag | Fluo-4 calcium fluorescence, FDSS | fluorescence ratio F(max-min)/F0 at 10 µM | actives 2% (n = 4,000) | AID 624111;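 active means duplicate-averaged calcium fluorescence ratio at least three times the standard deviation of buffer wells, a nonspecific response in parental cells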
HEK293 Ca counter: MrgX1 allosteric activator counter-screen hit in parental HEK293 cells. fluorescence ratio F(max-min)/F0 at 10 µM. actives 0.4% (n = 4,000). AID 624114. shares compounds with MrgX1 antag. parental HEK293 calcium flux, Fluo-4 fluorescence ratio; hits give high values;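 active means calcium fluorescence ratio, averaged over duplicates, at least 3 SD of the buffer-well ratio, meaning a nonspecific response in receptor-free cells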;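 further: untransfected parental HEK293 lacking MrgX1 used as counterscreen for MrgX1 allosteric activators; fluorescence change taken during the second addition on a kinetic imager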
HEK293 Ca cntr2: counter-screen for MrgX1 activators: effect in parental HEK293 cells. shares compounds with MrgX1 antag. Fluo-4 calcium fluorescence (FDSS); hits give high values. fluorescence ratio F(max-min)/F0 at 10 µM. actives 8.7% (n = 4,000);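 active means calcium fluorescence ratio at least three times the spread of buffer wells, meaning a non-specific response in parental cells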
* marks the source's active call; other numbers are inactive results; i = inactive; . = not tested or not shown.

SMILES	MrgX1 allo act	MrgX1 ag	RGS4 block	MrgX1 antag	RGS4 act	MrgX1 ag reconf	HEK293 Ca flux	HEK293 Ca counter	HEK293 Ca cntr2
O=S1(=O)CCOCCCN1Cc1cccc(C(F)(F)F)c1	i	i	i	i	i	.	.	.	.
Cc1nn(-c2ccccc2)c(C)c1NC(=O)COC(=O)c1ccccc1OC(F)F	i	i	i	i	i	.	.	.	.
COCc1ccc(C(=O)N(C)CC2CCCN(CCc3ccc(Cl)cc3)C2)o1 (configuration not stated)	i	i	i	i	i	.	.	.	.
CN1CCN(C2CCCCC2NS(=O)(=O)c2ccc(Cl)cc2)CC1 (configuration not stated)	i	i	i	i	i	.	.	.	.
COc1ccc(/C=N/N=C/c2ccc(OC)c(OC)c2)cc1OC	i	i	i	i	i	.	.	.	.
Cc1ccc(N/C(N)=N/c2nc(C)cc(C)n2)cc1	i	124*	i	i	i	432%*	i	i	97*
NCCCCc1cn(CC(=O)N2CCNCC2)nn1	i	i	i	i	i	.	.	.	.
CCOc1ccc(N/C(N)=N/c2nc(C)cc(C)n2)cc1	i	142*	i	i	i	434%*	i	i	94*
Cc1ccc(N/C(N)=N/c2nc(C)cc(N3CCCCC3)n2)c(C)c1	i	34*	i	i	i	137%*	i	i	i
O=C(Cn1nc(Cl)nc1Cl)c1ccc2c(c1)OCCO2	i	53*	i	i	i	194%*	i	i	i
O=C(Cc1ccc(Cl)cc1)NNC(=S)NC(=O)c1cccs1	i	122*	i	i	i	316%*	i	i	68*
COc1ccc(N=Cc2sc(O)c3ccccc23)cc1	i	44*	i	i	i	i	0.57*	i	121*
NS(=O)(=O)c1ccc(OC(=O)CNC(=O)OCc2ccccc2)cc1	i	i	i	i	i	.	.	.	.
CCc1ccc2[nH]c(=O)c(CN(Cc3ccccc3)C(=O)Nc3ccccc3OC)cc2c1	i	i	i	i	i	.	.	.	.
O=C(CSc1ncnc2ccccc12)c1cccs1	i	29*	i	i	i	i	i	i	i
O=C(NNC(=S)NC(=O)c1ccccc1[N+](=O)[O-])c1ccc(Cl)cc1Cl	i	71*	i	i	i	218%*	i	i	i
Cc1cccc(C)c1OCc1cc(C(=O)N2CCN(c3ccccc3)CC2C)no1 (configuration not stated)	i	i	i	i	i	.	.	.	.
O=C(O)C1C2C=CC(C2)C1C(=O)NCc1cccnc1 (configuration not stated)	i	i	i	i	i	.	.	.	.
COc1ccc(N=Cc2c(O)c3ccccc3n2C(C)=O)cc1	i	62*	i	i	i	583%*	i	i	110*
O=C(Nc1ccccc1F)Nc1cc(S(=O)(=O)N2CCOCC2)ccc1N1CCCC1	i	i	i	i	i	.	.	.	.
Cc1ccc(-n2c(C)cc(/C=c3/sc4nc5ccccc5n4c3=O)c2C)cc1	i	i	i	i	i	.	.	.	.
COc1ccc(C=O)cc1Cn1cnc2c(cnn2C)c1=O	i	i	i	i	i	.	.	.	.
CCOC(=O)C1CCCN(S(=O)(=O)CCNC(=O)c2ccc(F)cc2)C1 (configuration not stated)	i	i	i	i	i	.	.	.	.
Cc1ccc(C(=O)NCc2ccco2)o1	i	i	i	i	i	.	.	.	.
Cc1ccccc1-n1sc2cc(F)ccc2c1=O	i	40*	.	i	.	303%*	i	i	66*
SMILES	MrgX1 allo act	MrgX1 ag	RGS4 block	MrgX1 antag	RGS4 act	MrgX1 ag reconf	HEK293 Ca flux	HEK293 Ca counter	HEK293 Ca cntr2
CC[n+]1c(/C=C/Nc2ccccc2)oc2ccccc21	i	i	i	i	i	.	.	.	.
N[C@@H](Cc1c[nH]c2ccc(O)cc12)C(=O)O	i	32*	.	i	.	i	i	i	i
Cc1ccc(C)c(NC(=O)C2CC=CCC2C(=O)O)c1 (configuration not stated)	i	i	i	i	i	.	.	.	.
CN(c1ccccc1)c1nc(N2CCCC2)nc(-n2ccnc2)n1	i	48*	i	i	i	171%*	i	i	51*
COc1cccc(OC)c1C(=O)OCCCOC(=O)c1c(OC)cccc1OC	i	i	i	i	i	.	.	.	.
N#CC1=C(N)Oc2cc(N)ccc2C1c1ccccc1Cl (configuration not stated)	i	29*	i	i	i	i	i	i	i
COc1ccccc1NC(=O)c1ccc(S(=O)(=O)NCc2ccco2)cc1	i	i	i	i	i	.	.	.	.
N/C(=N\N=C/c1ccc(F)cc1)N/N=C\c1ccc(F)cc1	i	66*	i	i	i	499%*	i	i	76*
O=C(NC(=S)NNC(=O)c1ccccc1O)c1cccs1	i	132*	i	i	i	358%*	i	i	71*
O=C1NC2(CCCCCC2)Oc2ccccc21	i	i	i	i	i	.	.	.	.
CCc1cc(=S)n2c([nH]c3ccccc32)c1C#N	i	43*	i	i	i	284%*	i	i	93*
O=C(CCCCC(=O)NC1CCCC1)NC1CCCC1	i	40*	i	i	i	i	i	i	i
Cc1ccc(-c2n[nH]c(=O)c3ccccc23)cc1S(=O)(=O)Nc1ccccc1	i	30*	i	i	i	206%*	i	i	45*
Cc1ccc2c(c1)cc(CN(Cc1cccnc1)C(=O)c1ccccc1)c1nnnn12	i	i	i	i	i	.	.	.	.
